Measurements taken from ChEMBL document CHEMBL1140109, “Discovery of inhibitors of Escherichia coli methionine aminopeptidase with the Fe(II)-form selectivity and antibacterial activity” (J Med Chem, 2008).
Converted amounts (≈) assume the structure as drawn. The source made the active and inactive calls. The calls are words filed in the database; no cut-off is given here.

Assays:
[1] = Inhibition of Escherichia coli BL21(DE3) methionine aminopeptidase in presence of Mn(II) metal ions
Outline: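 E. coli MetAP apoenzyme, recombinant from BL21(DE3), at 500 nM and metallated with 20 μM MnCl2. Contained 50 mM MOPS pH 7.0 and 200 μM Met-AMC, at room temperature. IC50 was derived by non-linear fit of percent inhibition versus concentration.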

[2] = Inhibition of Escherichia coli BL21(DE3) methionine aminopeptidase in presence of Fe(II) metal ions
Outline: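 Purified BL21(DE3)-expressed E. coli MetAP apoenzyme at 500 nM, activated with 50 μM FeCl2 plus 100 μM ascorbic acid. Buffer was 50 mM MOPS pH 7.0 with 200 μM Met-AMC, at room temperature. Hydrolysis was followed by fluorescence (ex 360/em 460 nm) at serially diluted inhibitor concentrations. IC50 was obtained by non-linear curve fit of percent inhibition.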

[3] = test system: Escherichia coli; assay: Antibacterial activity against Escherichia coli AS19; type: functional, organism-based
Outline: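 AS19 culture at 0.5 McFarland, exponential phase, diluted 1000-fold in Mueller Hinton medium containing 100 mM Tris pH 7.5, exposed to increasing inhibitor concentrations […]. Growth followed by absorbance at 600 nm every 5 min for 10 h at 37°C.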

[4] = test system: Escherichia coli; assay: Antibacterial activity against Escherichia coli D22; type: functional, organism-based
Outline: (§1)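 Exponential-phase culture at 0.5 McFarland diluted 1000-fold in Mueller Hinton medium with 100 mM Tris pH 7.5, mixed with inhibitor at increasing concentrations plus resazurin (110 µM final). Fluorescence (ex 530/em 590) read every 5 min for 10 h at 37°C.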

[5] = test system: Bacillus subtilis; assay: Antibacterial activity against Bacillus subtilis; type: functional, organism-based; outline: as §1
[6] = test system: Priestia megaterium; assay: Antibacterial activity against Bacillus megaterium; type: functional, organism-based; outline: as §1
[7] = Inhibition of Escherichia coli BL21(DE3) methionine aminopeptidase in presence of Co(II) metal ions
Outline: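 Recombinant E. coli MetAP apoenzyme purified from BL21(DE3) cells, used at 500 nM and activated with 10 μM CoCl2. Buffer was 50 mM MOPS pH 7.0 with 200 μM Met-AMC substrate, at room temperature. AMC release was read by fluorescence (ex 360/em 460 nm) across serially diluted inhibitor. IC50 came from non-linear fitting of percent inhibition.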

[8] = test system: Escherichia coli BL21(DE3); assay: Inhibition of Escherichia coli BL21(DE3) methionine aminopeptidase up to 100 uM in presence of Co(II) metal ions
Outline: (§2)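 Purified apoenzyme (500 nM) in 50 mM MOPS pH 7.0 with 200 µM Met-AMC, activated by 50 µM FeCl2 plus 100 µM ascorbic acid (Fe), 10 µM CoCl2 (Co) or 20 µM MnCl2 (Mn), with serially diluted inhibitor. AMC release read by fluorescence (ex 360/em 460) at room temperature. IC50 from non-linear fit of percent inhibition versus concentration.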

[9] = test system: Escherichia coli BL21(DE3); assay: Inhibition of Escherichia coli BL21(DE3) methionine aminopeptidase up to 100 uM in presence of Mn(II) metal ions; outline: as §2
[10] = test system: Escherichia coli BL21(DE3); assay: Inhibition of Escherichia coli BL21(DE3) methionine aminopeptidase up to 100 uM in presence of Fe(II) metal ions; outline: as §2
[11] = test system: Escherichia coli; assay: Antibacterial activity against Escherichia coli ATCC 25922; type: functional, organism-based
Outline: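 Wild-type strain grown to exponential phase (0.5 McFarland), diluted 1000-fold in Tris-free Mueller Hinton medium, incubated with increasing inhibitor concentrations and 110 µM resazurin. Fluorescence (ex 530/em 590) monitored 10 h at 37°C at 5-min intervals.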

SMILES	IC50 [1]	IC50 [2]	IC50 [3]	MIC [3]	IC50 [4]	MIC [4]	IC50 [5]	MIC [5]	IC50 [6]	MIC [6]	IC50 [7]	Activity [8]	Activity [9]	Activity [10]	IC50 [11]
Oc1ccc(-c2sccc2CCBr)cc1O	22.4 µM	7.3 µM	11.3 µM	5 mg/L (≈ 16.7 µM)	86 µM	51 mg/L (≈ 170 µM)	25.2 µM	10 mg/L (≈ 33.4 µM)	21.1 µM	14 mg/L (≈ 46.8 µM)	14 µM				
O=C(NC1CC1)c1ccsc1-c1ccc(O)c(O)c1	> 100 µM	7.8 µM	116 µM	113 mg/L (≈ 410 µM)	254 µM	151 mg/L (≈ 548 µM)	109 µM	56 mg/L (≈ 203 µM)	54 µM	79 mg/L (≈ 287 µM)	> 100 µM				
CCCCc1ccsc1-c1ccc(O)c(O)c1	48.2 µM	9.2 µM	12.4 µM	5 mg/L (≈ 20.1 µM)	13.5 µM	5 mg/L (≈ 20.1 µM)	7.8 µM	3 mg/L (≈ 12.1 µM)	7.6 µM	3 mg/L (≈ 12.1 µM)	> 100 µM				
COc1ccc(-c2csc(C)n2)cc1OC			206 µM									inactive	inactive	inactive	
CCc1ccsc1-c1ccc(O)c(O)c1		12.9 µM	15.4 µM	5 mg/L (≈ 22.7 µM)	11.8 µM	6 mg/L (≈ 27.2 µM)	21.8 µM	7 mg/L (≈ 31.8 µM)	27.8 µM	11 mg/L (≈ 49.9 µM)	62.6 µM				
Oc1ccc(-c2nccs2)cc1O	> 100 µM	16.6 µM	235 µM	198 mg/L (≈ 1020 µM)	98.7 µM	66 mg/L (≈ 342 µM)	397 µM	193 mg/L (≈ 999 µM)	224 µM	112 mg/L (≈ 580 µM)	> 100 µM				
Cc1ccc(-c2ccc(O)c(O)c2)s1	28 µM	32.7 µM	87.7 µM	60 mg/L (≈ 291 µM)	39.1 µM	18 mg/L (≈ 87.3 µM)	25.1 µM	10 mg/L (≈ 48.5 µM)	26 µM	10 mg/L (≈ 48.5 µM)	51.5 µM				
CC(=O)Nc1ccc(-c2csc(C)n2)cc1[N+](=O)[O-]			63.3 µM									inactive	inactive	inactive	
Oc1ccc(-c2cc(Cl)sc2Cl)cc1O	48.6 µM	20.2 µM	6.1 µM	3 mg/L (≈ 11.5 µM)	7.3 µM	2 mg/L (≈ 7.66 µM)	6 µM	2 mg/L (≈ 7.66 µM)	5 µM	1 mg/L (≈ 3.83 µM)	62.4 µM				
Cc1nc(-c2ccc(O)c(C(N)=O)c2)cs1			125 µM									inactive	inactive	inactive	
N#Cc1ccc(-c2ccc(O)c(O)c2)s1	30.4 µM	14.8 µM	20.1 µM	11 mg/L (≈ 50.6 µM)	44.2 µM	15 mg/L (≈ 69 µM)	14.6 µM	13 mg/L (≈ 59.8 µM)	15.3 µM	9 mg/L (≈ 41.4 µM)	36.3 µM				
Cc1nc(-c2ccc(O)cc2O)cs1			95.9 µM									inactive	inactive	inactive	
Oc1ccc(-c2ccc(Cl)s2)cc1O	44.8 µM	12.8 µM	15.5 µM	7 mg/L (≈ 30.9 µM)	7.5 µM	3 mg/L (≈ 13.2 µM)	7.1 µM	2 mg/L (≈ 8.82 µM)	6.3 µM	2 mg/L (≈ 8.82 µM)	> 100 µM				
Cc1nc(C(=O)NC2CC2)c(-c2ccc(O)c(O)c2)s1	100 µM	11.1 µM	125 µM	138 mg/L (≈ 475 µM)	167 µM	103 mg/L (≈ 355 µM)	113 µM	51 mg/L (≈ 176 µM)	75.5 µM	62 mg/L (≈ 214 µM)	92.3 µM				
Cc1nc(C(=O)NC(C)C)c(-c2ccc(O)c(O)c2)s1	> 100 µM	15.4 µM	116 µM	121 mg/L (≈ 414 µM)	93.8 µM	73 mg/L (≈ 250 µM)	186 µM	125 mg/L (≈ 428 µM)	175 µM	122 mg/L (≈ 417 µM)	> 100 µM				
Cc1nc(-c2ccc(N)c(N)c2)cs1			117 µM									inactive	inactive	inactive	
Oc1ccc(-c2cccs2)cc1O	15.7 µM	5.1 µM	32.8 µM		4 µM	3 mg/L (≈ 15.6 µM)	16.1 µM	7 mg/L (≈ 36.4 µM)	21.2 µM	9 mg/L (≈ 46.8 µM)	23.7 µM				
Cc1nc(-c2ccc(O)c(O)c2)cs1	> 100 µM	13 µM	117 µM	91 mg/L (≈ 439 µM)	5.6 µM	4 mg/L (≈ 19.3 µM)	67 µM	41 mg/L (≈ 198 µM)	69.8 µM	73 mg/L (≈ 352 µM)	> 100 µM				281 µM
CCCc1ccsc1-c1ccc(O)c(O)c1	34.3 µM	14 µM	15.5 µM	4 mg/L (≈ 17.1 µM)	43 µM	19 mg/L (≈ 81.1 µM)	14.9 µM	4 mg/L (≈ 17.1 µM)	15.5 µM	6 mg/L (≈ 25.6 µM)	100 µM				
Cc1nc(-c2ccc(N)c([N+](=O)[O-])c2)cs1			204 µM									inactive	inactive	inactive	
Cc1sc(C)c(-c2ccc(O)c(O)c2)c1Br	2.1 µM	3.1 µM	10.8 µM	5 mg/L (≈ 16.7 µM)	7.7 µM	9 mg/L (≈ 30.1 µM)	12.8 µM	8 mg/L (≈ 26.7 µM)	17.5 µM	10 mg/L (≈ 33.4 µM)	2.4 µM				
Cc1ccsc1-c1ccc(O)c(O)c1	23 µM	8 µM	15.2 µM	7 mg/L (≈ 33.9 µM)	9 µM	3 mg/L (≈ 14.5 µM)	22.1 µM	8 mg/L (≈ 38.8 µM)	15.3 µM	13 mg/L (≈ 63 µM)	42.7 µM				179 µM
Nc1nc(-c2ccc(O)c(O)c2)cs1	> 100 µM	6.6 µM	145 µM	39 mg/L (≈ 187 µM)	39.9 µM	11 mg/L (≈ 52.8 µM)	28.6 µM	13 mg/L (≈ 62.4 µM)	36.9 µM	26 mg/L (≈ 125 µM)	> 100 µM				
Cc1cc(-c2ccc(O)c(O)c2)c(C)s1	> 100 µM	7.4 µM	18.5 µM	9 mg/L (≈ 40.9 µM)	3.7 µM	4 mg/L (≈ 18.2 µM)	16.5 µM	5 mg/L (≈ 22.7 µM)	16 µM	5 mg/L (≈ 22.7 µM)	> 100 µM				
Cc1nc(-c2cccc(O)c2)cs1			158 µM									inactive	inactive	inactive	
Oc1ccc(-c2ccsc2)cc1O	27.5 µM	3.8 µM	29.9 µM	15 mg/L (≈ 78 µM)	2 µM	2 mg/L (≈ 10.4 µM)	15.7 µM	9 mg/L (≈ 46.8 µM)	19.2 µM	10 mg/L (≈ 52 µM)	40.4 µM				
O=C(NC1CC1)c1ccc(-c2ccc(O)c(O)c2)s1	34 µM	23.8 µM	110 µM	78 mg/L (≈ 283 µM)	238 µM	105 mg/L (≈ 381 µM)	211 µM	122 mg/L (≈ 443 µM)	133 µM	85 mg/L (≈ 309 µM)	28.5 µM				
